Assay results published in ChEMBL document CHEMBL2346655, “Synthesis and in vitro biological evaluation of 2,6,9-trisubstituted purines targeting multiple cyclin-dependent kinases” (Eur J Med Chem, 2013).
The source made the active and inactive calls. No cut-off for these calls is given here.

How the values were obtained:
K562 [1] = test: Induction of apoptosis in human K562 cells assessed as caspase-3/7 activation by fluorescence assay; assay type: functional, cell-based
Procedure, shortened: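 After 24 h treatment, cells were lysed on ice for 20 min in pH 7.4 HEPES/KCl/EDTA/EGTA/0.2% CHAPS buffer with protease inhibitors and cleared at 10,000 × g for 30 min at 4 °C. Protein was equalized, then incubated for 1 h with 100 μM Ac-DEVD-AMC in PIPES buffer pH 7.3 containing DTT. Fluorescence was read at 355/460 nm; 100 μM Ac-DEVD-CHO served as the negative control.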

HCT-116 [2] = test: Cell cycle arrest in human HCT116 cells assessed as accumulation at G2/M phase at 0.2 uM after 24 hrs by propidium iodide staining-based flow cytometric analysis (reference value: 19.6%); assay type: functional
Procedure, shortened: (§1)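 Sub-confluent cells treated at several concentrations for 24 h, then pulsed with 10 μM BrdU for 30 min at 37 °C before harvest. Cells were PBS-washed, fixed in 70% ethanol, denatured in 2 M HCl and neutralized. Stained with fluorescein anti-BrdU and propidium iodide; DNA content read by flow cytometry with 488 nm excitation.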

K562 [3] = test: Induction of apoptosis in human K562 cells assessed as PARP cleavage up to 5 uM after 24 hrs by immunoblotting analysis; assay type: functional, cell-based
Procedure, shortened: (§2)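 Cells were treated for 24 h, harvested directly into Laemmli sample buffer, and run on SDS-PAGE. Proteins were blotted to nitrocellulose, blocked, probed overnight with primary antibodies, then with peroxidase-linked secondaries. Bands were detected by ECL with a CCD camera. PCNA and tubulin served as loading references.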

HOS = test: Ratio of roscovitine IC50 to compound IC50 for human HOS cells; assay type: functional
Procedure, shortened: (§3)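 Cytotoxicity IC50s underlying the ratio: cells treated in triplicate with three-fold compound dilutions for 72 h, then Calcein AM added and live-cell fluorescence read at 485/538 nm (ex/em).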

K562 [4] = test: Cell cycle arrest in human K562 cells assessed as accumulation at S phase at 1 uM after 24 hrs by propidium iodide staining-based flow cytometric analysis (reference value: 38.8%); assay type: functional; procedure, shortened: as §1
K562 [5] = test: Induction of apoptosis in human K562 cells assessed as decrease in MCL1 level after 24 hrs by immunoblotting analysis; assay type: functional, cell-based; procedure, shortened: as §2
HCT-116 [6] = test: Induction of apoptosis in human HCT116 cells assessed as change in BCL2 level up to 5 uM after 24 hrs by immunoblotting analysis; assay type: functional, cell-based; procedure, shortened: as §2
K562 [7] = test: Induction of apoptosis in human K562 cells assessed as change in BCL2 level up to 5 uM after 24 hrs by immunoblotting analysis; assay type: functional, cell-based; procedure, shortened: as §2
HCT-116 [8] = test: Ratio of roscovitine IC50 to compound IC50 for human HCT116 cells; assay type: functional; procedure, shortened: as §3
K562 [9] = test: Cell cycle arrest in human K562 cells assessed as accumulation at S phase at 5 uM after 24 hrs by propidium iodide staining-based flow cytometric analysis (reference value: 38.8%); assay type: functional; procedure, shortened: as §1
MCF7 = test: Cytotoxicity against human MCF7 cells assessed as reduction in number of viable cells after 72 hrs by fluorescence assay; assay type: functional, cell-based; settings: MCF7, 72 h
Procedure, shortened: (§4)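 Three-fold compound dilutions tested in triplicate on cultured cells for 72 h. Viable cells detected by adding Calcein AM and reading fluorescence at 485/538 nm (ex/em).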

K562 [10] = test: Induction of apoptosis in human K562 cells assessed as caspase-3 activation up to 5 uM after 24 hrs by immunoblotting analysis; assay type: functional, cell-based; procedure, shortened: as §2
[11] = target: CDK9/cyclin T1 (Homo sapiens) (UniProt O60563+P50750); test: Inhibition of CDK9/CyclinT1 in human HCT116 cells assessed as increase in p21 expression at 1 to 5 uM after 24 hrs by immunoblotting analysis; assay type: cell-based; settings: HCT-116
Procedure, shortened: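 Immunoblot: cells lysed by harvesting in Laemmli sample buffer, proteins run on SDS-PAGE, electroblotted to nitrocellulose, blocked, primary antibodies overnight, peroxidase-conjugated secondaries, ECL detection by CCD camera. Antibodies included anti-phospho RNA polymerase II (S2), anti-RNA polymerase II (ARNA-3), anti-p53 (DO-1), anti-p21waf1 (118), anti-PCNA.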

HCT-116 [12] = test: Cell cycle arrest in human HCT116 cells assessed as accumulation at S phase after 24 hrs by BrdU incorporation assay; assay type: functional, cell-based
Procedure, shortened: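 Sub-confluent cells were exposed to compound for 24 h, then pulse-labeled with 10 μM BrdU for 30 min at 37 °C. After ethanol (70%) fixation and 2 M HCl denaturation, cells were stained with fluorescein anti-BrdU antibody plus propidium iodide. The BrdU-positive S-phase fraction was quantified by flow cytometry (488 nm laser).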

[13] = target: Cyclin-dependent kinase 7/ cyclin H (Homo sapiens, UniProt P50613); test: Inhibition of CDK7/CyclinH/MAT1 (unknown origin) using (YSPTSPS)2KK as substrate; assay type: protein-complex assay
Sequence of Cyclin-dependent kinase 7/ cyclin H (P51946 whole entry): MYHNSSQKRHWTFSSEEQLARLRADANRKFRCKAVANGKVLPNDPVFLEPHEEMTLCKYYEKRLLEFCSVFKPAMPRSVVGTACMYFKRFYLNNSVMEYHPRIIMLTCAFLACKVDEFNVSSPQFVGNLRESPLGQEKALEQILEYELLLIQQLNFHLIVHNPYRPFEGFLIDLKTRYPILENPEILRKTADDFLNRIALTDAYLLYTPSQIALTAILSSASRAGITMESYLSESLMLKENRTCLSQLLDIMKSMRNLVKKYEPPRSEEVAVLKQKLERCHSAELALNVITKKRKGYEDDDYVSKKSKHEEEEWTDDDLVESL
Sequence of Cyclin-dependent kinase 7/ cyclin H (P50613 whole entry): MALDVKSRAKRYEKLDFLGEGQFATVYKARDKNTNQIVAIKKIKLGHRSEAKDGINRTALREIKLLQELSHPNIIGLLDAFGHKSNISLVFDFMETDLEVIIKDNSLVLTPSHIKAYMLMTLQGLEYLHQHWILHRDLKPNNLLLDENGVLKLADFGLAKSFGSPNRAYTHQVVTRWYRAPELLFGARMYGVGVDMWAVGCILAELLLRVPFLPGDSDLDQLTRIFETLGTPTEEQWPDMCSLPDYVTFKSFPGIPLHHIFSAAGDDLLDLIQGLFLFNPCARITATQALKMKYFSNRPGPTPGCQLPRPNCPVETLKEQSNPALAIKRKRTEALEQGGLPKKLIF
Procedure, shortened: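 Buffer was 60 mM HEPES-NaOH pH 7.5, 3 mM MgCl2, 3 mM MnCl2, vanadate, DTT and PEG. Reactions were stopped with H3PO4 and spotted on P-81 paper, which was then washed. Radioactivity was imaged; IC50 taken from dose–response curves.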

K562 [14] = test: Cell cycle arrest in human K562 cells assessed as accumulation at subG1 phase at 0.2 uM after 24 hrs by propidium iodide staining-based flow cytometric analysis (reference value: 2.4%); assay type: functional; procedure, shortened: as §1
K562 [15] = test: Cell cycle arrest in human K562 cells assessed as accumulation at G1 phase at 5 uM after 24 hrs by propidium iodide staining-based flow cytometric analysis (reference value: 47.3%); assay type: functional; procedure, shortened: as §1
K562 [16] = test: Cytotoxicity against human K562 cells assessed as reduction in number of viable cells after 72 hrs by fluorescence assay; assay type: functional, cell-based; settings: K562, 72 h; procedure, shortened: as §4

Q: With `CC[C@@H](Nc1nc(NCc2cc(Cl)ccc2O)c2ncn(C(C)C)c2n1)C(C)O` (mixture of isomers) as the molecule, how does the Activity (K562 [1]) read?
A: The Activity was “Dose-dependent effect”.

Q: And the Activity (HCT-116 [2])?
A: Its Activity is 23.4%.

Q: And the Activity (K562 [3])?
A: Its Activity is “Active”.

Q: And the “Ratio IC50” value (HOS)?
A: Its value is greater than 9.

Q: What about the Activity (K562 [4]) of the same molecule?
A: Its Activity is 39.8%.

Q: And the Activity (K562 [5])?
A: Its Activity is “Dose-dependent effect”.

Q: And the Activity (HCT-116 [6])?
A: The Activity was “inactive”.

Q: What about the Activity (K562 [7]) of the same molecule?
A: The Activity was “inactive”.

Q: What about the “Ratio IC50” value (HCT-116 [8]) of the same molecule?
A: Its value is greater than 9.

Q: What about the Activity (K562 [9]) of the same molecule?
A: The Activity was 27.8%.

Q: What about the IC50 (MCF7) of the same molecule?
A: The IC50 was 2600 nM.

Q: And the Activity (K562 [10])?
A: The Activity was “inactive”.

Q: And the inhibition [11]?
A: Its inhibition is “Active”.

Q: What about the Activity (HCT-116 [12]) of the same molecule?
A: Its Activity is “Dose-dependent effect”.

Q: What about the IC50 [13] of the same molecule?
A: Its IC50 is 97 nM.

Q: What about the Activity (K562 [14]) of the same molecule?
A: The Activity was 2.8%.

Q: What about the Activity (K562 [15]) of the same molecule?
A: Its Activity is 40.7%.

Q: What about the IC50 (K562 [16]) of the same molecule?
A: Its IC50 is 3300 nM.
